# Source: ChEMBL document CHEMBL1123328, “Catechol estrogens of the 1,1,2-triphenylbut-1-ene type: relationship between structure, estradiol receptor affinity, estrogenic and antiestrogenic properties, and mammary tumor inhibiting activities” (1986)
# Assays:
# Mus musculus [1] = assay: (§1) In vivo inhibition of hormone-dependent MXT mammary tumor in mice; assay type: functional
# Procedure, shortened: (§2)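 MXT tumor pieces (~2 mm3) implanted sc into female 8-week-old BDF1 mice, randomized into groups of 10. From day 1 after transplant, compound in olive oil given sc 3 times weekly (equimolar doses) for 6 weeks. Tumors excised and weighed. T/C % = treated/solvent-control tumor weight × 100 (mean of 10); uterus T/C also recorded.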
# Mus musculus [2] = assay: as §1; assay type: functional; procedure, shortened: as §2; remark: listed apart in the source
# [3] = molecular target: T1, Estrogen receptor (Mus musculus) (UniProt O08537+P19785); assay: […] estrogenic effect in immature mice at 500 ug; assay type: functional
# Procedure, shortened: (§3)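 Uterotrophic assay in immature female NMRI mice (10–12 g at start; 10 per group). Test compound in olive oil given sc daily for three consecutive days. Uteri removed 24 h after the last injection, fixed in Bouin's solution, dried and weighed. Estrogenic effect read as stimulation of uterine growth.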
# [4] = molecular target: T1, Estrogen receptor (Mus musculus); assay: […] estrogenic effect in immature mice at 1 ug; assay type: functional; procedure, shortened: as §3
# [5] = molecular target: T1, Estrogen receptor (Mus musculus); assay: In vivo anti-estrogenic effect in immature mice at 0.5 ug; assay type: functional, organism-based
# Procedure, shortened: (§4)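 Antiuterotrophic assay in immature female NMRI mice (10–12 g; 10 per group) with estrone-stimulated uterine growth. Test compound in olive oil given sc daily for 3 consecutive days. Uteri taken 24 h after the final dose, Bouin-fixed, dried and weighed. Antiestrogenic effect measured as inhibition of the estrone-driven uterine growth.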
# [6] = molecular target: T1, Estrogen receptor (Mus musculus); assay: In vivo anti-estrogenic effect in immature mice at 5 ug; assay type: functional, organism-based; procedure, shortened: as §4
# [7] = molecular target: T1, Estrogen receptor (Mus musculus); assay: In vivo anti-estrogenic effect in immature mice at 100 ug; assay type: functional, organism-based; procedure, shortened: as §4
# T1 sequence (O08537 whole entry, looked up): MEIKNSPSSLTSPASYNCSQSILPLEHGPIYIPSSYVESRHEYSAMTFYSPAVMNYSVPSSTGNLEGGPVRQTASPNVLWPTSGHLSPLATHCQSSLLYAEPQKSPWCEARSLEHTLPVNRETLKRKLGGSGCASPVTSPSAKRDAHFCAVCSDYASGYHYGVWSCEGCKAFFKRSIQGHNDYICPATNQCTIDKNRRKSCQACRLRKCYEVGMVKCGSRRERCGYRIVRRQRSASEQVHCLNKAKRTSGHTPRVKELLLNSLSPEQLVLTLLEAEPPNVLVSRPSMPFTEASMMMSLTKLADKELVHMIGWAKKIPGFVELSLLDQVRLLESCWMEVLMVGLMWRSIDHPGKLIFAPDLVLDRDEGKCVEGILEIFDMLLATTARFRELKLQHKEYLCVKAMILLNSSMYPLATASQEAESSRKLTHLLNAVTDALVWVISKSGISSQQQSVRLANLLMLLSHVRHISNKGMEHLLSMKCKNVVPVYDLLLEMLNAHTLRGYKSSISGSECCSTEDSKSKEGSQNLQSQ
# T1 sequence (P19785 whole entry, looked up): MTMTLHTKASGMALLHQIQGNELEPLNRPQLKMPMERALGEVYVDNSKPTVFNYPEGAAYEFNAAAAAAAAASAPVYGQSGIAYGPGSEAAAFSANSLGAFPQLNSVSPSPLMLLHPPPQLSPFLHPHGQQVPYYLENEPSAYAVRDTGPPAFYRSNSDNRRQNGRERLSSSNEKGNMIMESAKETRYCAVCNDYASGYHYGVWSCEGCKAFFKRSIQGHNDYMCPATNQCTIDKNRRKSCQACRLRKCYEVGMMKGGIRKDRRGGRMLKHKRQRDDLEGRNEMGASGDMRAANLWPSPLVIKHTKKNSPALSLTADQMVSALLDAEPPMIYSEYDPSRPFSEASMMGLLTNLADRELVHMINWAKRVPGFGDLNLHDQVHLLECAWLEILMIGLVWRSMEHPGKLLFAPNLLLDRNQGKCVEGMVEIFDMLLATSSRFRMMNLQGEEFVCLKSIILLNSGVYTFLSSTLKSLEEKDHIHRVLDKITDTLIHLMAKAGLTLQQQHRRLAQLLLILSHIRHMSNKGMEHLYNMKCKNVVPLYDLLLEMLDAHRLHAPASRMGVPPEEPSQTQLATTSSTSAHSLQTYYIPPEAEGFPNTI
Structure (SMILES),T/C (Mus musculus [1]),T/C (Mus musculus [2]),estrogenic effect [3],inhibition [4],inhibition [5],inhibition [6],inhibition [7]
CC/C(=C(\c1ccccc1)c1ccc(OCCN(C)C)cc1)c1ccccc1 [TAMOXIFEN],92%,10%,,,,,
CC/C(=C(/c1ccccc1)c1ccc(OC(C)=O)c(OC(C)=O)c1)c1cccc(OC(C)=O)c1,103%,35%,,,,,
CC/C(=C(\c1ccccc1)c1ccc(OC(C)=O)c(OC(C)=O)c1)c1ccc(OC(C)=O)c(OC(C)=O)c1,90%,75%,77%,,,,
CCC(=C(c1ccccc1)c1ccccc1)c1ccc(OC(C)=O)c(OC(C)=O)c1,115%,9%,,18%,,,
CC/C(=C(\c1ccc(OC(C)=O)cc1)c1ccc(OC(C)=O)c(OC(C)=O)c1)c1ccccc1,125%,23%,,,38%,,
CC/C(=C(\c1ccccc1)c1ccc(OC(C)=O)c(OC(C)=O)c1)c1cccc(OC(C)=O)c1,115%,82%,,,,,
CC/C(=C(/c1ccccc1)c1cccc(OC(C)=O)c1)c1ccc(OC(C)=O)c(OC(C)=O)c1,123%,2%,61%,,,,
CC/C(=C(\c1ccccc1)c1ccc(OC(C)=O)cc1)c1ccc(OC(C)=O)c(OC(C)=O)c1,195%,1%,,,,,
CC/C(=C(/c1ccccc1)c1ccc(OC(C)=O)c(OC(C)=O)c1)c1ccc(OC(C)=O)cc1,113%,22%,,,,,
CC/C(=C(\c1ccccc1)c1ccc(OC(C)=O)c(OC(C)=O)c1)c1ccccc1,107%,19%,77%,,,,
CC/C(=C(\c1ccccc1)c1ccc(OC(C)=O)c(OC(C)=O)c1)c1ccc(OC(C)=O)cc1,113%,40%,,,,,
CC/C(=C(/c1ccc(OC(C)=O)cc1)c1ccc(OC(C)=O)c(OC(C)=O)c1)c1ccccc1,99%,44%,,,0%,,
CC/C(=C(/c1ccccc1)c1ccc(OC(C)=O)c(OC(C)=O)c1)c1ccccc1,106%,17%,66%,,,,
CC/C(=C(/c1ccccc1)c1ccc(OC(C)=O)c(OC(C)=O)c1)c1ccc(OC(C)=O)c(OC(C)=O)c1,99%,84%,67%,,,,
CC/C(=C(\c1ccccc1)c1cccc(OC(C)=O)c1)c1ccc(OC(C)=O)c(OC(C)=O)c1,87%,30%,63%,,,53%,
CC/C(=C(/c1ccccc1)c1ccc(OC(C)=O)cc1)c1ccc(OC(C)=O)c(OC(C)=O)c1,183%,2%,,,,,
CCC(=C(c1ccc(OC(C)=O)c(OC(C)=O)c1)c1ccc(OC(C)=O)c(OC(C)=O)c1)c1ccccc1,107%,134%,13%,,,,54%
CCC(=C(c1ccc(OC(C)=O)cc1)c1ccc(OC(C)=O)c(OC(C)=O)c1)c1ccccc1,,,,,,,61%
